Measurements: ChEMBL document CHEMBL2062397, “N-heterocyclic dicarboxylic acids: broad-spectrum inhibitors of metallo-β-lactamases with co-antibacterial effect against antibiotic-resistant bacteria” (Bioorg Med Chem Lett, 2012)
The source made the active and inactive calls. No cut-off for these calls is given here.

Experiments:
Staphylococcus aureus [1] = assay: Inhibition of metallo-beta-lactamase in methicillin-resistant Staphylococcus aureus isolate 1 assessed as reduction in vancomycin MIC after 24 hrs by macrobroth dilution assay
Outline: (§1)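 Macrobroth twofold dilution in Mueller–Hinton (MH) medium. Each tube held inhibitor stock plus antibiotic from a 1280 µg/ml stock, serially twofold diluted. Final inoculum was 5 × 10⁵ CFU/ml. MIC was read after 24 h at 37 °C, with inhibitor present or absent, in duplicate.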

[2] = system: Escherichia coli BL21(DE3); assay: Inhibition of CcrA in Escherichia coli BL21(DE3) assessed as reduction in cefazolin MIC for after 24 hrs by macrobroth dilution assay; design: scale not given: the % may be the effect or the level left
Outline: (§2)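 Macrobroth twofold antibiotic dilutions in Mueller–Hinton medium, tubes with or without inhibitor. Strains were E. coli BL21(DE3) carrying pMSZ02-CcrA, pET-26b-ImiS or pET26b-L1, and K. pneumoniae ATCC 700603. Incubated 37 °C for 24 h; MIC read. Duplicate.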

[3] = system: Escherichia coli BL21(DE3); assay: Inhibition of Imis in Escherichia coli BL21(DE3) assessed as reduction in cefazolin MIC after 24 hrs by macrobroth dilution assay; design: scale not given: the % may be the effect or the level left; conditions: in the assay text read “imipenem” for “cefazolin”; outline: as §2
Klebsiella pneumoniae = assay: Inhibition of metallo-beta-lactamase in Klebsiella pneumoniae ATCC 700603 assessed as reduction in cefazolin MIC after 24 hrs by macrobroth dilution assay; outline: as §2
[4] = Competitive inhibition of L1 using cezafolin as substrate incubated for 30 mins prior to substrate addition by Lineweaver-burk plot analysis
Outline: (§3)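 Purified CcrA (Bacteroides fragilis) or L1 (S. maltophilia), over-expressed. Cefazolin substrate at several concentrations, inhibitor concentration varied from 0. Enzyme and inhibitor preincubated 30 min. Run in 50 mM Tris pH 7.0 at 25 °C with UV–Vis spectrophotometric read-out. Inhibition mode from Lineweaver–Burk plots; Ki determined.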

Staphylococcus aureus [5] = assay: Inhibition of metallo-beta-lactamase in methicillin-resistant Staphylococcus aureus isolate 1 assessed as reduction in cefazolin MIC after 24 hrs by macrobroth dilution assay; outline: as §1
Staphylococcus aureus [6] = assay: Inhibition of metallo-beta-lactamase in methicillin-resistant Staphylococcus aureus isolate 2 assessed as reduction in cefazolin MIC after 24 hrs by macrobroth dilution assay; outline: as §1
Staphylococcus aureus [7] = assay: Inhibition of metallo-beta-lactamase in methicillin-resistant Staphylococcus aureus isolate 2 assessed as reduction in vancomycin MIC after 24 hrs by macrobroth dilution assay; outline: as §1
[8] = system: Escherichia coli BL21(DE3); assay: Inhibition of L1 in Escherichia coli BL21(DE3) assessed as reduction in cefazolin MIC after 24 hrs by macrobroth dilution assay; outline: as §2
[9] = Competitive inhibition of CcrA using cezafolin as substrate incubated for 30 mins prior to substrate addition by Lineweaver-burk plot analysis; outline: as §3
[10] = Inhibition of ImiS using imipenem as substrate up to 50 uM incubated for 30 mins prior to substrate addition
[11] = Inhibition of L1 using cezafolin as substrate up to 50 uM incubated for 30 mins prior to substrate addition
[12] = Inhibition of CcrA using cezafolin as substrate up to 50 uM incubated for 30 mins prior to substrate addition
[13] = Noncompetitive inhibition of ImiS using imipenem as substrate incubated for 30 mins prior to substrate addition by Lineweaver-burk plot analysis
[14] = Noncompetitive inhibition of CcrA using cezafolin as substrate incubated for 30 mins prior to substrate addition by Lineweaver-burk plot analysis; outline: as §3
[15] = Competitive inhibition of ImiS using imipenem as substrate incubated for 30 mins prior to substrate addition by Lineweaver-burk plot analysis

SMILES | Activity (Staphylococcus aureus [1]) | Activity [2] | Activity [3] | Activity (Klebsiella pneumoniae) | Ki [4] [nM] | Activity (Staphylococcus aureus [5]) | Activity (Staphylococcus aureus [6]) | Activity (Staphylococcus aureus [7]) | Activity [8] | Ki [9] [nM] | inhibition [10] | inhibition [11] | inhibition [12] | Ki [13] [nM] | Ki [14] [nM] | Ki [15] [nM]
O=C(O)C1COC(C(=O)O)N1 (configuration not stated) | inactive | Active | inactive | Active | 1900 | inactive | inactive | inactive | Active | 1100 | inactive |  |  |  |  | 
Sc1nnc(-c2ccccn2)[nH]1 | inactive | inactive | inactive | inactive |  | inactive | inactive | inactive | inactive |  | inactive | inactive | inactive |  |  | 
Sc1nnc(-c2ccccn2)s1 | inactive | 50% | 50% | inactive |  | inactive | inactive | inactive | inactive |  |  | inactive |  | 3500 | 5400 | 
Sc1nnc(-c2ccncc2)[nH]1 | inactive | inactive | inactive | inactive |  | inactive | inactive | inactive | inactive |  | inactive | inactive | inactive |  |  | 
O=C(O)C1CSC(C(=O)O)N1 (configuration not stated) [TIDIACIC] | inactive | Active | Active | Active | 1800 | inactive | inactive | inactive | Active | 640 |  |  |  |  |  | 7100
S=c1[nH]nc(-c2ccncc2)s1 | inactive | 50% | 50% | inactive |  | inactive | inactive | inactive | inactive |  |  | inactive |  | 6800 | 5900 | 
O=C(O)C1CCC(C(=O)O)N1 (configuration not stated) | inactive | Active | inactive | Active | 690 | inactive | inactive | inactive | Active | 730 | inactive |  |  |  |  | 
